# “And” between values parts separate entries of the source, which are not always exact repeats. Equal entries are not always repeated.
# Tests used:
# Fibroblast = assay: Multiplex assay against human fibroblast; format: toxicity, cell-based
# Outline: (§1)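 Imaging took place on a CQ1 microscope at 37°C and 5% CO2 once compound had been added to live cells stained at seeding with Hoechst33342, BioTracker Green Microtubule Cytoskeleton Dye, MitoTracker Red and Annexin V Alexa Fluor 680. CellPathfinder machine-learning gating classed cells as Hoechst high-intensity objects or normal cells, classed normal cells as having healthy, pyknosed or fragmented nuclei, and classed pyknosed cells as mitotic or apoptotic. Tubulin, mitochondrial-mass and membrane-permeability phenotypes are per cents of the healthy-nucleus cells.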
# U2OS = assay: Multiplex assay against U2OS; format: toxicity, cell-based; settings: human; outline: as §1
# [1] = 24 h, 1 µM, compound concentration 1 uM
# [2] = 24 h, 10 µM, compound concentration 10 uM
# [3] = 48 h, 1 µM, compound concentration 1 uM
# [4] = 48 h, 10 µM, compound concentration 10 uM
# [5] = 12 h, 1 µM, compound concentration 1 uM
# [6] = 12 h, 10 µM, compound concentration 10 uM
structure (smiles),measurement,setting,value
CCc1cc2cc(NS(=O)(=O)c3ccc(C#N)cc3)ccc2n(CC)c1=O,Total Cell Count,Fibroblast; [1],157 and 164
same,Population Apoptotic (%),Fibroblast; [2],50% and 32%
same,Population Fragmented Nuclei (%),Fibroblast; [2],19% and 22%
same,Population Healthy Nuclei (%),Fibroblast; [2],58% and 38%
same,Population Hoechst High Intensity Objects (%),Fibroblast; [2],2% and 9%
same,Population Membrane Permeable-Phenotype (%),Fibroblast; [2],1% and 6%
same,Population Mitochondria Different-Phenotype (%),Fibroblast; [2],6% and 12%
same,Population Mitotic Cells (%),Fibroblast; [2],50% and 67%
same,Population Normal (%),Fibroblast; [2],97% and 90%
same,Population Pyknosed Nuclei (%),Fibroblast; [2],22% and 39%
same,Population Tubulin-Different-Phenotype (%),Fibroblast; [2],59% and 72%
same,Total Cell Count,Fibroblast; [2],130 and 145
same,Population Apoptotic (%),Fibroblast; [3],52% and 37%
same,Population Fragmented Nuclei (%),Fibroblast; [3],24% and 33%
same,Population Healthy Nuclei (%),Fibroblast; [3],59% and 50%
same,Population Hoechst High Intensity Objects (%),Fibroblast; [3],3% and 5%
same,Population Membrane Permeable-Phenotype (%),Fibroblast; [3],0% and 12%
same,Population Mitochondria Different-Phenotype (%),Fibroblast; [3],4% and 8%
same,Population Mitotic Cells (%),Fibroblast; [3],47% and 62%
same,Population Normal (%),Fibroblast; [3],96% and 94%
same,Population Pyknosed Nuclei (%),Fibroblast; [3],15% and 16%
same,Population Tubulin-Different-Phenotype (%),Fibroblast; [3],27% and 60%
same,Total Cell Count,Fibroblast; [3],150 and 156
same,Population Apoptotic (%),Fibroblast; [4],60%
same,Population Fragmented Nuclei (%),Fibroblast; [4],17% and 30%
same,Population Healthy Nuclei (%),Fibroblast; [4],62% and 48%
same,Population Hoechst High Intensity Objects (%),Fibroblast; [4],1% and 7%
same,Population Mitochondria Different-Phenotype (%),Fibroblast; [4],12% and 7%
same,Population Mitotic Cells (%),Fibroblast; [4],40% and 39%
same,Population Normal (%),Fibroblast; [4],98% and 92%
same,Population Pyknosed Nuclei (%),Fibroblast; [4],19% and 20%
same,Population Tubulin-Different-Phenotype (%),Fibroblast; [4],61% and 69%
same,Total Cell Count,Fibroblast; [4],129 and 145
same,Population Apoptotic (%),U2OS; [5],88% and 100%
same,Population Fragmented Nuclei (%),U2OS; [5],30% and 26%
same,Population Healthy Nuclei (%),U2OS; [5],60% and 70%
same,Population Hoechst High Intensity Objects (%),U2OS; [5],3% and 1%
same,Population Membrane Permeable-Phenotype (%),U2OS; [5],4% and 8%
same,Population Mitochondria Different-Phenotype (%),U2OS; [5],2%
same,Population Mitotic Cells (%),U2OS; [5],11% and 0%
same,Population Normal (%),U2OS; [5],96% and 98%
same,Population Pyknosed Nuclei (%),U2OS; [5],9% and 3%
same,Population Tubulin-Different-Phenotype (%),U2OS; [5],2% and 7%
same,Total Cell Count,U2OS; [5],286 and 113
same,Population Apoptotic (%),U2OS; [6],66% and 87%
same,Population Fragmented Nuclei (%),U2OS; [6],28% and 13%
same,Population Healthy Nuclei (%),U2OS; [6],64% and 80%
same,Population Hoechst High Intensity Objects (%),U2OS; [6],2%
same,Population Membrane Permeable-Phenotype (%),U2OS; [6],9% and 6%
same,Population Mitochondria Different-Phenotype (%),U2OS; [6],3%
same,Population Mitotic Cells (%),U2OS; [6],33% and 12%
same,Population Normal (%),U2OS; [6],97%
same,Population Pyknosed Nuclei (%),U2OS; [6],6% and 5%
same,Population Tubulin-Different-Phenotype (%),U2OS; [6],4%
same,Total Cell Count,U2OS; [6],220 and 139
same,Population Apoptotic (%),U2OS; [1],85% and 88%
same,Population Fragmented Nuclei (%),U2OS; [1],29% and 16%
same,Population Healthy Nuclei (%),U2OS; [1],61% and 75%
same,Population Hoechst High Intensity Objects (%),U2OS; [1],2% and 1%
same,Population Membrane Permeable-Phenotype (%),U2OS; [1],9% and 7%
same,Population Mitochondria Different-Phenotype (%),U2OS; [1],2% and 7%
same,Population Mitotic Cells (%),U2OS; [1],14% and 11%
same,Population Normal (%),U2OS; [1],97% and 98%
same,Population Pyknosed Nuclei (%),U2OS; [1],8% and 7%
same,Population Tubulin-Different-Phenotype (%),U2OS; [1],6% and 3%
same,Total Cell Count,U2OS; [1],335 and 126
same,Population Apoptotic (%),U2OS; [2],95% and 80%
same,Population Fragmented Nuclei (%),U2OS; [2],23% and 14%
same,Population Healthy Nuclei (%),U2OS; [2],67% and 79%
same,Population Hoechst High Intensity Objects (%),U2OS; [2],3%
same,Population Membrane Permeable-Phenotype (%),U2OS; [2],4% and 6%
same,Population Mitochondria Different-Phenotype (%),U2OS; [2],2%
same,Population Normal (%),U2OS; [2],96%
same,Population Pyknosed Nuclei (%),U2OS; [2],9% and 6%
same,Population Tubulin-Different-Phenotype (%),U2OS; [2],1% and 2%
same,Total Cell Count,U2OS; [2],263 and 159
same,Population Apoptotic (%),U2OS; [3],89% and 84%
same,Population Fragmented Nuclei (%),U2OS; [3],21% and 19%
same,Population Healthy Nuclei (%),U2OS; [3],70% and 73%
same,Population Hoechst High Intensity Objects (%),U2OS; [3],2% and 3%
same,Population Membrane Permeable-Phenotype (%),U2OS; [3],6%
same,Population Mitochondria Different-Phenotype (%),U2OS; [3],3% and 5%
same,Population Mitotic Cells (%),U2OS; [3],10% and 15%
same,Population Normal (%),U2OS; [3],97% and 96%
same,Population Pyknosed Nuclei (%),U2OS; [3],8% and 6%
same,Population Tubulin-Different-Phenotype (%),U2OS; [3],2% and 3%
same,Total Cell Count,U2OS; [3],450 and 192
same,Population Apoptotic (%),U2OS; [4],88% and 96%
same,Population Fragmented Nuclei (%),U2OS; [4],18% and 15%
same,Population Healthy Nuclei (%),U2OS; [4],72% and 73%
same,Population Hoechst High Intensity Objects (%),U2OS; [4],3% and 2%
same,Population Membrane Permeable-Phenotype (%),U2OS; [4],6% and 8%
same,Population Mitochondria Different-Phenotype (%),U2OS; [4],2% and 3%
same,Population Mitotic Cells (%),U2OS; [4],11% and 3%
same,Population Normal (%),U2OS; [4],96% and 97%
same,Population Pyknosed Nuclei (%),U2OS; [4],9% and 11%
same,Population Tubulin-Different-Phenotype (%),U2OS; [4],3% and 7%
same,Total Cell Count,U2OS; [4],387 and 248

# Source: ChEMBL document CHEMBL5724801, “EUbOPEN Chemogenomics Library - Multiplex” (2024)
